How the values were obtained:
Plasmodium gallinaceum [1] = test: Antimalarial activity against Plasmodium gallinaceum vectored in Aedes fluviatilis infected in chicken assessed as reduction in mosquito infection at 25 mg/kg, po measured after 4 hrs by Giemsa staining based microscopic analysis relative to control; assay type: functional
How it was run: (§1)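 One-day-old chickens infected intramuscularly with P. gallinaceum-infected erythrocytes; parasitemia and gametocytemia followed by daily Giemsa-stained smears. Chickens with rising parasitemia below 10% fed to starved (12 h) female Ae. fluviatilis (kept 28 °C, 80% humidity) at 0 h (control) and 4 h after dosing (test compound 25–50 mg/kg; PQ 15 mg/kg). Oocyst counts and mosquito infection rates compared with nontreated groups.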

J774.A1 [2] = test: Inhibition of LPS-induced NO production in mouse J774.A1 cells incubated for 24 hrs by Griess reagent based assay; assay type: functional, cell-based; details: dose microM 0.5-25, time 24.0 hrs
How it was run: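 Compounds made as 10 mM DMSO stocks and diluted in medium. J774A.1 cells pre-incubated with compounds at 25 μM for screening, or 0.5–25 μM for dose-response, with dexamethasone 1 μM or 0.2% DMSO as controls. Stimulated with LPS 37.5 ng/ml plus IFNγ 25 U/ml for 24 h at 37 °C, 5% CO2. Supernatant nitrite measured by Griess at 540 nm. Triplicate, mean ± SEM.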

Plasmodium gallinaceum [3] = test: Antimalarial activity against Plasmodium gallinaceum vectored in Aedes fluviatilis infected in chicken assessed as reduction in gametocyte stage at 25 mg/kg, po measured immediately by Giemsa staining based microscopic analysis relative to control; assay type: functional; parameters: scale not given: the % may be the effect or the level left; details: time 0 hrs; how it was run: as §1
Plasmodium gallinaceum [4] = test: Antimalarial activity against Plasmodium gallinaceum vectored in Aedes fluviatilis infected in chicken assessed as reduction in mosquito infection at 25 mg/kg, po measured immediately by Giemsa staining based microscopic analysis relative to control; assay type: functional; parameters: scale not given: the % may be the effect or the level left; details: time 0 hrs; how it was run: as §1
Plasmodium gallinaceum [5] = test: Antimalarial activity against Plasmodium gallinaceum vectored in Aedes fluviatilis infected in chicken assessed as reduction in oocyst number at 50 mg/kg, po measured after 4 hrs by Giemsa staining based microscopic analysis relative to control; assay type: functional; parameters: scale not given: the % may be the effect or the level left; how it was run: as §1
Plasmodium gallinaceum [6] = test: Antimalarial activity against Plasmodium gallinaceum vectored in Aedes fluviatilis infected in chicken assessed as reduction in parasite growth at 50 mg/kg, po measured immediately by Giemsa staining based microscopic analysis relative to control; assay type: functional; parameters: scale not given: the % may be the effect or the level left; details: time 0 hrs; how it was run: as §1
Plasmodium gallinaceum [7] = test: Antimalarial activity against Plasmodium gallinaceum vectored in Aedes fluviatilis infected in chicken assessed as reduction in mosquito infection at 50 mg/kg, po measured after 4 hrs by Giemsa staining based microscopic analysis relative to control; assay type: functional; how it was run: as §1
[8] = Cytotoxicity against monkey BGM cells assessed as reduction in cell viability incubated for 24 hrs by neutral red dye based assay; details: chlorocebus aethiops, read-out: MDL50
How it was run: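 BGM monkey kidney cells grown in RPMI 1640 with 10% heat-inactivated fetal serum and gentamicin, 5% CO2, 37 °C. Cells allowed to adhere for 24 h, then exposed to compounds at 1000–1 μg/mL for 24 h. Neutral red uptake for 3 h, formaldehyde/CaCl2 fix, alcohol-acetic acid elution, absorbance at 540 nm. Viability taken as percent of untreated cells after background subtraction. MLD50 derived from this.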

[9] = Cytotoxicty against mouse J774.A1 cells assessed as cell viability at 12.5 uM incubated for 24 hrs by resazurin dye based assay (reference value: 100 %); details: read-out: Activity
How it was run: (§2)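 J774A.1 macrophages grown in DMEM with 10% FBS and 0.1% gentamycin, seeded at 1×10^5 cells/well. Exposed to compounds at 0, 12.5, 25, 50 or 100 μM for 24 h. Resazurin (10 μg/ml) added for 3 h, then fluorescence read. Run in triplicate. Viability given as percent of 0.2% DMSO-treated cells.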

Plasmodium gallinaceum [10] = test: Antimalarial activity against Plasmodium gallinaceum vectored in Aedes fluviatilis infected in chicken assessed as reduction in gametocyte stage at 50 mg/kg, po measured immediately by Giemsa staining based microscopic analysis relative to control; assay type: functional; parameters: scale not given: the % may be the effect or the level left; details: time 0 hrs; how it was run: as §1
Plasmodium gallinaceum [11] = test: Antimalarial activity against Plasmodium gallinaceum vectored in Aedes fluviatilis infected in chicken assessed as reduction in mosquito infection at 50 mg/kg, po measured immediately by Giemsa staining based microscopic analysis relative to control; assay type: functional; parameters: scale not given: the % may be the effect or the level left; details: time 0 hrs; how it was run: as §1
Plasmodium falciparum = test: Antimalarial activity against Plasmodium falciparum CQR (W2 clone) infected in human erythrocyte assessed as reduction in parasite growth incubated for 48 hrs by SYBR assay; assay type: functional, organism-based
How it was run: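 W2 parasites cultured in A+ human erythrocytes in RPMI 1640 with ALBUMAX II, candle jar, 37 °C. Rings synchronized with sorbitol, then exposed to serial dilutions at 0.5% parasitemia and 2% hematocrit for 48 h at 37 °C. Lysis buffer with SYBR Safe, 30 min in the dark, fluorescence read at ex 485 nm. IC50 from sigmoid curve fit against drug-free control.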

J774.A1 [12] = test: Inhibition of LPS-induced TNFalpha production in mouse J774.A1 cells incubated for 24 hrs by ELISA; assay type: functional, cell-based; details: dose microM 0.5-25, time 24.0 hrs
How it was run: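 J774A.1 cells seeded at 2×10^6 cells/well. Pretreated with vehicle, dexamethasone 1 μM, or compounds at 0.5–25 μM. Stimulated with LPS 100 ng/ml for 24 h. Supernatants stored at −20 °C, then TNFα measured by sandwich ELISA in pg/mL. Triplicate, mean ± SEM.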

Plasmodium gallinaceum [13] = test: Antimalarial activity against Plasmodium gallinaceum vectored in Aedes fluviatilis infected in chicken assessed as reduction in oocyst number at 50 mg/kg, po measured immediately by Giemsa staining based microscopic analysis; assay type: functional; details: time 0 hrs; how it was run: as §1
[14] = Cytotoxicty against mouse J774.A1 cells assessed as cell viability at 100 uM incubated for 24 hrs by resazurin dye based assay (reference value: 100 %); details: read-out: Activity; how it was run: as §2
Plasmodium gallinaceum [15] = test: Antimalarial activity against Plasmodium gallinaceum vectored in Aedes fluviatilis infected in chicken assessed as reduction in parasite growth at 25 mg/kg, po measured immediately by Giemsa staining based microscopic analysis relative to control; assay type: functional; parameters: scale not given: the % may be the effect or the level left; details: time 0 hrs; how it was run: as §1
[16] = Cytotoxicty against mouse J774.A1 cells assessed as cell viability at 50 uM incubated for 24 hrs by resazurin dye based assay (reference value: 100 %); details: read-out: Activity; how it was run: as §2
Plasmodium gallinaceum [17] = test: Antimalarial activity against Plasmodium gallinaceum vectored in Aedes fluviatilis infected in chicken assessed as reduction in oocyst number at 25 mg/kg, po measured after 4 hrs by Giemsa staining based microscopic analysis relative to control; assay type: functional; parameters: scale not given: the % may be the effect or the level left; how it was run: as §1
[18] = Selectivity index, ratio of MDL50 for monkey BGM cells to IC50 for Plasmodium falciparum CQR (W2 clone) infected in human Erythrocyte; assay type: toxicity
How it was run: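 SI calculated as MLD50 in BGM cells (neutral red, 24 h) divided by IC50 against P. falciparum W2 (SYBR, 48 h).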

Plasmodium gallinaceum [19] = test: Antimalarial activity against Plasmodium gallinaceum vectored in Aedes fluviatilis infected in chicken assessed as reduction in oocyst number at 25 mg/kg, po measured immediately by Giemsa staining based microscopic analysis; assay type: functional; details: time 0 hrs; how it was run: as §1
[20] = Cytotoxicty against mouse J774.A1 cells assessed as cell viability at 25 uM incubated for 24 hrs by resazurin dye based assay (reference value: 100 %); details: read-out: Activity; how it was run: as §2
Plasmodium gallinaceum [21] = test: Antimalarial activity against Plasmodium gallinaceum vectored in Aedes fluviatilis infected in chicken assessed as reduction in mosquito infection at 15 mg/kg, po measured after 4 hrs by Giemsa staining based microscopic analysis relative to control; assay type: functional; how it was run: as §1
Plasmodium gallinaceum [22] = test: Antimalarial activity against Plasmodium gallinaceum vectored in Aedes fluviatilis infected in chicken assessed as reduction in oocyst number at 15 mg/kg, po measured immediately by Giemsa staining based microscopic analysis; assay type: functional; details: time 0 hrs; how it was run: as §1
Plasmodium gallinaceum [23] = test: Antimalarial activity against Plasmodium gallinaceum vectored in Aedes fluviatilis infected in chicken assessed as reduction in oocyst number at 15 mg/kg, po measured after 4 hrs by Giemsa staining based microscopic analysis relative to control; assay type: functional; parameters: scale not given: the % may be the effect or the level left; how it was run: as §1
Plasmodium gallinaceum [24] = test: Antimalarial activity against Plasmodium gallinaceum vectored in Aedes fluviatilis infected in chicken assessed as reduction in gametocyte stage at 15 mg/kg, po measured immediately by Giemsa staining based microscopic analysis relative to control; assay type: functional; parameters: scale not given: the % may be the effect or the level left; details: time 0 hrs; how it was run: as §1
Plasmodium gallinaceum [25] = test: Antimalarial activity against Plasmodium gallinaceum vectored in Aedes fluviatilis infected in chicken assessed as reduction in parasite growth at 15 mg/kg, po measured immediately by Giemsa staining based microscopic analysis relative to control; assay type: functional; parameters: scale not given: the % may be the effect or the level left; details: time 0 hrs; how it was run: as §1
Plasmodium gallinaceum [26] = test: Antimalarial activity against Plasmodium gallinaceum vectored in Aedes fluviatilis infected in chicken assessed as reduction in mosquito infection at 15 mg/kg, po measured immediately by Giemsa staining based microscopic analysis relative to control; assay type: functional; parameters: scale not given: the % may be the effect or the level left; details: time 0 hrs; how it was run: as §1

COc1cc(NC(C)CCCNC(=O)C(F)(F)c2cc(Cl)ccc2NC(C)=O)c2ncccc2c1 (stereo not given)
inhibition in vivo at 25 mg/kg (Plasmodium gallinaceum [1]): 5% | inhibition (J774.A1 [2]): Dose-dependent effect | Activity (Plasmodium gallinaceum [3]): 41% | Activity (Plasmodium gallinaceum [4]): 89% | Activity (Plasmodium gallinaceum [5]): 81.3% | Activity (Plasmodium gallinaceum [6]): 10.3% | inhibition in vivo at 50 mg/kg (Plasmodium gallinaceum [7]): 15% | CC50 at 24 h [8]: 13.6 µM | viability at 24 h, 12.5 µM [9]: 100% | Activity (Plasmodium gallinaceum [10]): 42% | Activity (Plasmodium gallinaceum [11]): 95% | IC50 (Plasmodium falciparum): 8.4 µM | inhibition (J774.A1 [12]): Dose-dependent effect | Activity (Plasmodium gallinaceum [13]): 166 | viability at 24 h, 100 µM [14]: 33.9% | Activity (Plasmodium gallinaceum [15]): 4.7% | viability at 24 h, 50 µM [16]: 56.2% | Activity (Plasmodium gallinaceum [17]): 0% | selectivity ratio [18]: 1.6 | Activity (Plasmodium gallinaceum [19]): 56 | viability at 24 h, 25 µM [20]: 96.8%

COc1cc(NC(C)CCCN)c2ncccc2c1 (stereo not given) [PRIMAQUINE]
inhibition in vivo at 15 mg/kg (Plasmodium gallinaceum [21]): 100% | Activity (Plasmodium gallinaceum [22]): 41 | Activity (Plasmodium gallinaceum [23]): 100% | CC50 at 24 h [8]: 483 µM | IC50 (Plasmodium falciparum): 1.9 µM | Activity (Plasmodium gallinaceum [24]): 45% | selectivity ratio [18]: 255 | Activity (Plasmodium gallinaceum [25]): 7% | Activity (Plasmodium gallinaceum [26]): 85%
